Holding throughout (format): functional
Assay [1] can be described thus: Antisickling activity and percentage of cells sickled after incubation in 3 mM solution under oxygen content 4.06% was reported at 30.8 mm of Hg pressure. The method in brief:
(§1)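 Washed homozygous SS erythrocytes (HbF <8%, MCHC 33.5 g %, stored 4 °C, used within 24 h) at 1.0% hematocrit in PBS pH 7.2 (295 mosmol/kg, 0.5% w/v BSA) with 3 mM compound. Incubated 1 h at 37 °C with rotation. Cells were air-exposed 10 min, deoxygenated with 4.06% O2/4.4% CO2/N2, or deoxygenated with N2 alone. PO2 measured, then anaerobic fixation, 30 min RT.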

Assay [2] in a line: Aantisickling activity and percentage of cells sickled after incubation in 3 mM solution under oxygen content 0.0% was reported. A digest of the protocol:
as §1

Assay [3] is described as follows: Antisickling activity and change in mean corpuscular hemoglobin ratio was reported at a concentration of 2.55 mM. The method in brief: (§2)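 Erythrocytes incubated with compound as in the morphological assay (PBS pH 7.2, 295 mosmol/kg, 0.5% BSA, 37 °C) but at 10% hematocrit. Triplicate readings on each of three aliquots taken 1 to 3 h after exposure. Lysis and cyanomet-Hb conversion, then MCHC read on a Coulter hemoglobinometer. Values averaged over nine measurements and expressed as MCHC0/MCHC.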

The nature of assay [4]: Antisickling activity and percentage of cells sickled after incubation in 3 mM solution under oxygen content 20.1% was reported at normal atmospheric pressure. The method in brief: as §1
Assay [5] is described as follows: Antisickling activity and change in mean corpuscular hemoglobin ratio was reported at a concentration of 3.65 mM. The method in brief: as §2
Assay [6] in a line: Antisickling activity and change in mean corpuscular hemoglobin ratio was reported at a concentration of 1.35 mM. A digest of the protocol: as §2
The nature of assay [7]: Effect of 3 mM of compound on homozygous sickle cells at a total oxygen saturation of 47% and estimates of volume fraction of HbS polymer present was determined. A digest of the protocol: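 Homozygous SS cells (MCHC 33.9 g %) at 1% Hct with 3 mM compound, deoxygenated at 37 °C with 4.06% O2 gas (47% total O2 saturation per O2 affinity curve in PBS pH 7.392). Suspension forced through a 5-μm polycarbonate membrane at 3.1 cmHg. Passed cells weighed after 5-6 min, corrected for interstitial solvent with 3H-methoxyinulin. R = deoxygenated/oxygenated recovered weight. fp calculated with Cp 0.69 g/cm3 and Cs0 0.164 g/cm3.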

Assay [8] can be described thus: Antisickling activity and change in mean corpuscular hemoglobin ratio was reported at a concentration of 4.80 mM. The method in brief:
as §2

Each structure is given as a SMILES string.

For three compounds, Cells sickled, Ratio and fp results are on record in ChEMBL document CHEMBL1122646, “Synthesis of pyridine derivatives of L-phenylalanine as antisickling reagents” (1984).

Take `Cl.Cl.NC(Cc1ccccc1)C(=O)Nc1cccnc1` (centres undefined): the Cells sickled in assay [1] amounted to 23.6%; in assay [2], 59%; in assay [4], 11.4%. Further, the Ratio in assay [3] stood at 1.07; in assay [5] it was 1.13; in assay [6], 1.05; in assay [8], 1.17. Besides, the fp in assay [7] is given as 0.24.

For the compound `Cl.Cl.NC(Cc1ccccc1)C(=O)Nc1ccccn1` (centres undefined), the figures for the Cells sickled in assay [1], in assay [2] and in assay [4] were 32.6%, 71.1% and 9.1%, respectively. The Ratio is 1.08 in assay [3], 1.11 in assay [5], 1.04 in assay [6] and 1.15 in assay [8]. The fp in assay [7] is 0.24.

With `Cl.Cl.NC(Cc1ccccc1)C(=O)Nc1ccncc1` (centres undefined), the Cells sickled in assay [1] is reported as 25.2%; in assay [2], 70.8%; in assay [4], 10.2%.
